According to ChEMBL document CHEMBL4130635, “2,4-Diaminoquinazolines as Dual Toll-like Receptor (TLR) 7/8 Modulators for the Treatment of Hepatitis B Virus” (J Med Chem, 2018):

Experiments:
[1] = biological target: T1, Toll-like receptor 7 (Homo sapiens) (UniProt Q9NYK1); experiment: Agonist activity at human TLR7 expressed in HEK293 cells assessed as induction of receptor activation incubated for 6 hrs by NF-kappaB-luciferase reporter gene assay; type: cell-based
T1 sequence (whole entry): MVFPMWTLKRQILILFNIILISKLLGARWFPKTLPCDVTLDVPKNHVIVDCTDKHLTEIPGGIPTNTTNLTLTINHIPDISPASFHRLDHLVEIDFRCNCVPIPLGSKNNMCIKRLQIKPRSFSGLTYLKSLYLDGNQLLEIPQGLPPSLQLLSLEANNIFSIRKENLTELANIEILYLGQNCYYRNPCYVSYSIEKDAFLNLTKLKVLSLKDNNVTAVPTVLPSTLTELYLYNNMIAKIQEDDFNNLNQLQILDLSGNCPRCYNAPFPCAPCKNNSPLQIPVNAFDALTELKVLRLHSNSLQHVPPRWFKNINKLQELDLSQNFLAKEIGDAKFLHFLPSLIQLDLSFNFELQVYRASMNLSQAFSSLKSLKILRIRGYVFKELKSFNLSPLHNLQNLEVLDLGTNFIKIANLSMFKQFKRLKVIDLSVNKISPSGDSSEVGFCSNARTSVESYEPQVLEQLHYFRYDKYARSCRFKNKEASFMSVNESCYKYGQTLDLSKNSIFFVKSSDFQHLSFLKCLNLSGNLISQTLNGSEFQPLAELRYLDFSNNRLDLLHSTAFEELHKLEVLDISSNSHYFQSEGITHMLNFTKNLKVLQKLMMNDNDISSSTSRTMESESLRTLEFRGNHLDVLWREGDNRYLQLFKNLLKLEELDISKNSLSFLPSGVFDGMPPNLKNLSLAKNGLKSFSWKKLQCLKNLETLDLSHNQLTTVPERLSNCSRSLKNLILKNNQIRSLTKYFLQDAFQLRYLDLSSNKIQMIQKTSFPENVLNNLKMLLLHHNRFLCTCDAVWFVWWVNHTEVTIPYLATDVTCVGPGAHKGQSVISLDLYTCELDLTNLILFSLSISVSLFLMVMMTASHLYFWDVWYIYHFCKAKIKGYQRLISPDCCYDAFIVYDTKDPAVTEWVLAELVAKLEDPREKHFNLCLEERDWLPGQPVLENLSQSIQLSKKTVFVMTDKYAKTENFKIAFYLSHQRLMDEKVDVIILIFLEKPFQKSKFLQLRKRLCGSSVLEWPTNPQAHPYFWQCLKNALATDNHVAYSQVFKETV
Outline: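 HEK cell-based assay using a wild-type TLR7 expression vector; a parallel TLR8 vector construct served for selectivity. Results are expressed as lowest effective concentration (LEC), averaged over independent experiments where determined two or more times. A separate HEK 293 cytotoxicity (TOX) assay gave CC50 alongside.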

[2] = biological target: T2, Toll-like receptor 8 (Homo sapiens) (UniProt Q9NR97); experiment: Agonist activity at human TLR8 expressed in HEK293 cells assessed as induction of receptor activation incubated for 6 hrs by NF-kappaB-luciferase reporter gene assay; type: cell-based
T2 sequence (whole entry): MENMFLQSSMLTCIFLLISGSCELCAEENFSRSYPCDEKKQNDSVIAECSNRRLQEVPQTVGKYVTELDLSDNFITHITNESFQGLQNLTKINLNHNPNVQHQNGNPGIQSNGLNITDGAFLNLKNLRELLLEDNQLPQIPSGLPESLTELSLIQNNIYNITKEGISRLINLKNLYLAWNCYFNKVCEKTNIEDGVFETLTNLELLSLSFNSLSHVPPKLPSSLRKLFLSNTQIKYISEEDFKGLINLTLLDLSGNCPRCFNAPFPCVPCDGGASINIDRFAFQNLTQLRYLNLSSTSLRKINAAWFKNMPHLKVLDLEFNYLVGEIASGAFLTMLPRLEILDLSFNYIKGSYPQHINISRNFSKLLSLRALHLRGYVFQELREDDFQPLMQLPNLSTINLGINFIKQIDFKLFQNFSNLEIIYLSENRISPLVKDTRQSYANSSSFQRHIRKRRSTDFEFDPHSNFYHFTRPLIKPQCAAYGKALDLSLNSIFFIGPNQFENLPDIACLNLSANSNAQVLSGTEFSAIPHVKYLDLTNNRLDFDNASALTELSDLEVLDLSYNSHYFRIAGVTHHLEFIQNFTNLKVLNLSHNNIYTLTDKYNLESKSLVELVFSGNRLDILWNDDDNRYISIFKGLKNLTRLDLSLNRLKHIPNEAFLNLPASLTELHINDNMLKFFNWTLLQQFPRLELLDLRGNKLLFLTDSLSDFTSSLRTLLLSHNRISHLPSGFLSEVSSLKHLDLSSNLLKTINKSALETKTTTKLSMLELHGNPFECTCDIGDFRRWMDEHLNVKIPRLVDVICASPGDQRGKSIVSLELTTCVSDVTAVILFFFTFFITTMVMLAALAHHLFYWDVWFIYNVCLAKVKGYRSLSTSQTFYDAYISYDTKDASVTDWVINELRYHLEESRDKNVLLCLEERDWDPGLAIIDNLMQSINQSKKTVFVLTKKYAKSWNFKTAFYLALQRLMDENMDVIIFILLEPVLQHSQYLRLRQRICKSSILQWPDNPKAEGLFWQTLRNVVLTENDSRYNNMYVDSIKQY

[3] = Cytotoxicity against HEK293 cells assessed as reduction in cell viability after 6 hrs by ATP lite assay; type: cell-based; conditions: human
[4] = biological target: Voltage-gated inwardly rectifying potassium channel KCNH2 (Homo sapiens, UniProt Q12809); experiment: Inhibition of radioligand binding to human ERG expressed in HEK293 cell membranes by scintillation counting method
[5] = Metabolic stability in mouse liver microsomes assessed as compound metabolized at 1 uM after 15 mins; type: ADME, microsome; conditions: read-out: Drug metabolism
Outline: (§1)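 Mouse (M) or human (H) liver microsomes incubated with compound at 1 μM; percent metabolized after 15 min.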

[6] = Metabolic stability in human liver microsomes assessed as compound metabolized at 1 uM after 15 mins; type: ADME, microsome; conditions: read-out: Drug metabolism; outline: as §1
[7] = biological target: T1, Toll-like receptor 7 (Homo sapiens); experiment: Agonist activity at TLR7 in human PBMC assessed as suppression of HCV replicon replication in human HuH7 luc/neo cells harboring RNA encoding bicistronic expression construct comprising wild type HCV type 1b NS3-NS5B regions exposed to conditioned media from compound treated PBMCs after 24 hrs by luciferase reporter gene assay; type: cell-based
Outline: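 Human PBMCs were incubated with compound. Their medium was then transferred onto an HCV replicon system, so the antiviral read-out reflects interferon and cytokines the PBMCs induced. Values are reported as lowest effective concentration (LEC), averaged when determined in two or more independent experiments.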

HepG2 = experiment: Cytotoxicity against human HepG2 cells; type: cell-based

Sequence of Voltage-gated inwardly rectifying potassium channel KCNH2 (Q12809 whole entry): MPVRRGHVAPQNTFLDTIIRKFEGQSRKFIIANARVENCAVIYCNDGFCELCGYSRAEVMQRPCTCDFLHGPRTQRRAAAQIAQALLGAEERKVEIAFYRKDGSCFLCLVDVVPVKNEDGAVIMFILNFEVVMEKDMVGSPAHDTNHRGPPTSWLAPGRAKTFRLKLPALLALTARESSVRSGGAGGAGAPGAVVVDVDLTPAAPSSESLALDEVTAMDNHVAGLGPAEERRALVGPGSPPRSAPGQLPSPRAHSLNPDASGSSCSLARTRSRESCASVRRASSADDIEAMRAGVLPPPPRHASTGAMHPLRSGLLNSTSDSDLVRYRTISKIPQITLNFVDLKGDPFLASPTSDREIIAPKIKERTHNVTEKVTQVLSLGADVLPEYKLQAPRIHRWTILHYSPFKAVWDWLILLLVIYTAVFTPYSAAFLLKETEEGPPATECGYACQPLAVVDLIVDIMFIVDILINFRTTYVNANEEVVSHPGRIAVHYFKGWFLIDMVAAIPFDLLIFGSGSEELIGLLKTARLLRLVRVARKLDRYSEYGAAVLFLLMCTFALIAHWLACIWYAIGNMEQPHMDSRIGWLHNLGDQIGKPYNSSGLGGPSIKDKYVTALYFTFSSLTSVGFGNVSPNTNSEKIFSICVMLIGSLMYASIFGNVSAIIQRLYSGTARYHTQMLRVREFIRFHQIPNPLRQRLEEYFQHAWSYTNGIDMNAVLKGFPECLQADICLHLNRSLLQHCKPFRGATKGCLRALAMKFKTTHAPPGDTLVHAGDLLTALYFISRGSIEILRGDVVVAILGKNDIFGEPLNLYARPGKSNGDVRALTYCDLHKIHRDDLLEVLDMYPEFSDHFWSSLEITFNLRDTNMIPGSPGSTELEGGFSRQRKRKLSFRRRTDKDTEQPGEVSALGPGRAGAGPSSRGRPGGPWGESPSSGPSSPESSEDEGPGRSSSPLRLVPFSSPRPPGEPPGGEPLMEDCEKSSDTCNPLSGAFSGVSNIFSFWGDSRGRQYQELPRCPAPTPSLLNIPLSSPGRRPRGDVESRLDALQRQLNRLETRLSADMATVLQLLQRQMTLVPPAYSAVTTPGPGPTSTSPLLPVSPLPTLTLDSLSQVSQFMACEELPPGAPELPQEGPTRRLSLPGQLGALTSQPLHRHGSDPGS

Structure (SMILES)	MEC [1] [µM]	MEC [2] [µM]	CC50 at 6 h [3] [µM]	IC50 [4] [µM]	metabolised at 0.25 h, 1 µM [5] [%]	metabolised at 0.25 h, 1 µM [6] [%]	MEC [7] [µM]	EC20 (HepG2) [µM]
CCC[C@@H](CCO)Nc1nc(N)nc2cccc(F)c12	0.22	0.02	> 24	8.9	47	62		
CC[C@H](C)[C@@H](CO)Nc1nc(N)nc2ccccc12	1.34	0.08	> 24				0.14	
CCCC[C@@H](CCO)Nc1nc(N)nc2cccc(F)c12	0.34	0.1	> 24	> 10	25	87	0.06	13.2
CC(C)C[C@@H](CO)Nc1nc(N)nc2ccccc12	3.18	0.45	> 24				0.71	
CCCC[C@@H](CCO)Nc1nc(N)nc2cccc(C)c12	0.14	0.06	> 24	0.6	82	67	0.02	
CCC[C@@H](CCO)Nc1nc(N)nc2cc(F)ccc12	0.11	0.04	> 24	9.1	100	13	4.8	
CCCC[C@H](CO)Nc1nc(N)nc2ccccc12	22.5	0.05	> 24				0.16	
CCC[C@@H](CCO)Nc1nc(N)nc2ccc(F)cc12	1.05	0.42	> 24		47	22		
CCC[C@@H](CO)Nc1nc(N)nc2ccccc12	0.46	0.01	> 24				0.04	
CCCC[C@@H](CCO)Nc1nc(N)nc2ccc(OC)cc12	1.85	2.81	> 24	6	97	25	0.88	
CCC[C@H](CO)Nc1nc(N)nc2ccccc12	> 25	0.57	> 24				2.36	
CCCC[C@@H](CCO)Nc1nc(N)nc2ccccc12	0.08	0.08	> 24	2.7	82	45	0.02	
CCCC[C@@H](CCO)Nc1nc(N)nc2cc(C)ccc12	0.03	0.06	> 24	1.8	98	70	0.02	
CCCC[C@@H](CCO)Nc1nc(N)nc2cc(F)ccc12	0.04	0.03	> 24		91	39	0.04	
CCC[C@@H](CCO)Nc1nc(N)nc2cc(C)ccc12	0.06	0.05	> 24	8.1	87	44	0.39	
CCC[C@@H](CCO)Nc1nc(N)nc2ccc(C)cc12	0.54	0.45	> 24	7.2	97	21	0.39	
CCCC[C@@H](CO)Nc1nc(N)nc2ccccc12	0.24	0.02	> 24				0.04	
CCCC[C@@H](CCO)Nc1nc(N)nc2ccc(F)cc12	1.59	0.42	> 24	5.8	63	33	0.37	
CCC[C@@H](CCO)Nc1nc(N)nc2cccc(C)c12	0.22	0.14	> 24	5.5	88	44		
CCCC[C@@H](CCO)Nc1nc(N)nc2ccc(C)cc12	0.44	0.25	> 24	5.4	99	24	0.14	
CCCC[C@@H](CCO)Nc1nc(N)nc2cc(OC)ccc12	0.16	0.16	> 24		80	37	0.04	
CCC[C@@H](CCO)Nc1nc(N)nc2ccccc12	0.2	0.11	> 24	6.8	72	23	0.38	
CCCCNc1nc(N)nc2ccccc12	0.16	0.06	> 24				0.03	
CCC[C@@H](CCO)Nc1nc(N)nc2ccc(OC)cc12	11.8	2.97	> 24					
CCCC[C@@H](CCO)Nc1nc(N)nc2c(F)cccc12	0.11	0.16	> 24	4.47	98	76	0.05	
CC(C)C[C@@H](CCO)Nc1nc(N)nc2ccccc12	1.83	0.69	> 24				0.55	
CC[C@@H](CO)Nc1nc(N)nc2ccccc12	3.9	0.19	> 24				2.3	
